Test results reported in ChEMBL document CHEMBL2413015, “Synthesis, evaluation and molecular dynamics study of some new 4-aminopyridine semicarbazones as an antiamnesic and cognition enhancing agents” (Bioorg Med Chem, 2013).

Columns and labels:
Rattus norvegicus [1] = experiment: Cognitive enhancing effect in po dosed Wistar rat assessed as reversal of learning impairment measured as transfer latency administered for 8 days by elevated plus maze test; type: functional, organism-based
Procedure, shortened: (§1)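 Oral dosing at 5 or 10 mg/kg for 8 days, suspended in 0.3% carboxymethyl cellulose; vehicle-treated controls. Transfer latency on elevated plus maze measured on first and second days of exposure (treatment days 7 and 8). Mean ± SEM, n = 6, one-way ANOVA versus vehicle control.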

Cholinesterase [2] = target: T1, Cholinesterase (Homo sapiens, UniProt P06276); experiment: Competitive inhibition of human serum BChE using butyrylthiocholine iodide as substrate by Lineweaver-Burk plot analysis
T1 sequence (P06276 whole entry): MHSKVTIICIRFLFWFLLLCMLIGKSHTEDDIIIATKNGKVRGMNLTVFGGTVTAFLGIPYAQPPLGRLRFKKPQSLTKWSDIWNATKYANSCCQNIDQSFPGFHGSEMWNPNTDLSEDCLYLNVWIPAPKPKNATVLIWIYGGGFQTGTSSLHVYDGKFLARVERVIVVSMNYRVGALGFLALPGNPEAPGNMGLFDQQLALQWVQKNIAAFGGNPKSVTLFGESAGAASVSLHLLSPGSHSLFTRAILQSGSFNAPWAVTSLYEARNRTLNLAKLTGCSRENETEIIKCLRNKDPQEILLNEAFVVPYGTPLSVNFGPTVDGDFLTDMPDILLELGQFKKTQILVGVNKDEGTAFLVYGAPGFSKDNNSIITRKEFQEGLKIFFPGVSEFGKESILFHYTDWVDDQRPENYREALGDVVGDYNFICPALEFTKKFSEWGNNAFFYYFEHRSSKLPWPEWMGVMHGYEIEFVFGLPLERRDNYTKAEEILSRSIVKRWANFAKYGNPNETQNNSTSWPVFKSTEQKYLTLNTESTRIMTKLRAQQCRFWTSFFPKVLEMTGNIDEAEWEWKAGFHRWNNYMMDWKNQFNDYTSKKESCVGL
Procedure, shortened: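 Ellman assay in phosphate buffer pH 8 with a fixed amount of cholinesterase. Thiocholine substrate was varied from below to above, but near, Km, with or without inhibitor. Inhibition type was assigned from Lineweaver–Burk plots.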

Rattus norvegicus [3] = experiment: (§2) Cognitive enhancing effect in Charles Foster rat assessed as reversal of scopolamine-induced amnesia measured as transfer latency at 5 mg/kg, po for 8 days administered 1 hr prior to scopolamine-challenge on day 7 measured on day 8 by elevated plus maze test (reference value: 62.17 +/- 0.47 seconds); type: functional
Rattus norvegicus [4] = experiment: Activity at AChE in Charles Foster rat prefrontal cortex assessed as substrate hydrolyzed per mg of protein at 5 mg/kg, po for 8 days by Ellman's method (reference value: 45.83 +/- 0.94 mol/min); type: functional
Rattus norvegicus [5] = experiment: Activity at AChE in Charles Foster rat hippocampus assessed as substrate hydrolyzed per mg of protein at 10 mg/kg, po for 8 days by Ellman's method (reference value: 47.50 +/- 0.84 mol/min); type: functional
Cholinesterase [6] = target: T1, Cholinesterase; experiment: Inhibition of human serum BChE using butyrylthiocholine iodide as substrate preincubated for 20 mins prior to substrate addition by Ellman's method
Procedure, shortened: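 Human serum BChE was dissolved in 0.1% gelatine. The final mix held 0.1 M phosphate pH 8.0, DTNB, 0.02 unit/mL enzyme and butyrylthiocholine iodide. Five inhibitor concentrations spanning 20–80% inhibition were preincubated with enzyme for 20 min at 37 °C, then substrate was added. Rate was read at 412 nm over 5 min against an enzyme-free blank. Each point was run in triplicate, and IC50 was read graphically from log concentration–% inhibition curves.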

Rattus norvegicus [7] = experiment: as §2, with “10” for “5”; type: functional
[8] = Selectivity ratio of IC50 for human serum BChE to IC50 for electric eel AChE
Procedure, shortened: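 Ratio of IC50 (BChE) to IC50 (AChE). Both came from Ellman assays at 0.1 M phosphate pH 8.0 and 0.02 unit/mL enzyme: AChE (stock in phosphate buffer) with acetylthiocholine, human serum BChE (stock in 0.1% gelatine) with butyrylthiocholine.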

Rattus norvegicus [9] = experiment: Cognitive enhancing effect in Wistar rat assessed as reversal of learning impairment measured as transfer latency at 10 mg/kg, po for 8 days measured on first day of test by elevated plus maze test (reference value: 70.846 +/- 0.76 seconds); type: functional; procedure, shortened: as §1
Rattus norvegicus [10] = experiment: Cognitive enhancing effect in Wistar rat assessed as reversal of learning impairment measured as transfer latency at 10 mg/kg, po for 8 days measured on second day of test by elevated plus maze test (reference value: 66.824 +/- 0.47 seconds); type: functional; procedure, shortened: as §1
Rattus norvegicus [11] = experiment: (§3) Cognitive enhancing effect in Charles Foster rat assessed as reversal of scopolamine-induced amnesia measured as transfer latency at 10 mg/kg, po for 8 days administered 1 hr prior to scopolamine-challenge on day 7 measured on same day by elevated plus maze test (reference value: 67.83 +/- 0.94 seconds); type: functional
Rattus norvegicus [12] = experiment: Activity at AChE in Charles Foster rat hippocampus assessed as substrate hydrolyzed per mg of protein at 5 mg/kg, po for 8 days by Ellman's method (reference value: 47.50 +/- 0.84 mol/min); type: functional
Rattus norvegicus [13] = experiment: Cognitive enhancing effect in Wistar rat assessed as reversal of learning impairment measured as transfer latency at 5 mg/kg, po for 8 days measured on second day of test by elevated plus maze test (reference value: 66.824 +/- 0.47 seconds); type: functional; procedure, shortened: as §1
Acetylcholinesterase [14] = target: T2, Acetylcholinesterase (Electrophorus electricus, UniProt O42275); experiment: Inhibition of electric eel AChE using acetylthiocholine iodide as substrate preincubated for 20 mins prior to substrate addition by Ellman's method
T2 sequence (O42275 whole entry): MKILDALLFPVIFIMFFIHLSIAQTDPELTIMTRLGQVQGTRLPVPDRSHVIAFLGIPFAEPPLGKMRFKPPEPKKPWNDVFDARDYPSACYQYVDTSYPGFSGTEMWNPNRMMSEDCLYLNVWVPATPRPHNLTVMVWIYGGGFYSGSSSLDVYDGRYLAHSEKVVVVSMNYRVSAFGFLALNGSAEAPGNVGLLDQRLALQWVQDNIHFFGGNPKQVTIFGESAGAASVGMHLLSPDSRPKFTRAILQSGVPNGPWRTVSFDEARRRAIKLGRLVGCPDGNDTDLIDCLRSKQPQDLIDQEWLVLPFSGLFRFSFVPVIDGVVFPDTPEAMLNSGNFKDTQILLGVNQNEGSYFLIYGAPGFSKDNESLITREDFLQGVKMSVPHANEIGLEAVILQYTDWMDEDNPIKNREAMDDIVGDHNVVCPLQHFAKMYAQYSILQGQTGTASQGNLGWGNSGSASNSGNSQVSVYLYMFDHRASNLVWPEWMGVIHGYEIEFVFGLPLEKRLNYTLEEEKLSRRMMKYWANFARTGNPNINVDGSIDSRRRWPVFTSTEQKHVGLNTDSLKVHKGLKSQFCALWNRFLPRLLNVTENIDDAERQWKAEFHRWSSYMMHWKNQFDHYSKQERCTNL

Rattus norvegicus [15] = experiment: Activity at AChE in Charles Foster rat prefrontal cortex assessed as substrate hydrolyzed per mg of protein at 10 mg/kg, po for 8 days by Ellman's method (reference value: 45.83 +/- 0.94 mol/min); type: functional
Rattus norvegicus [16] = experiment: Cognitive enhancing effect in Wistar rat assessed as reversal of learning impairment measured as transfer latency at 5 mg/kg, po for 8 days measured on first day of test by elevated plus maze test (reference value: 70.846 +/- 0.76 seconds); type: functional; procedure, shortened: as §1
Rattus norvegicus [17] = experiment: Activity at AChE in Charles Foster rat hypothalamus assessed as substrate hydrolyzed per mg of protein at 5 mg/kg, po for 8 days by Ellman's method (reference value: 40.50 +/- 0.76 mol/min); type: functional
Rattus norvegicus [18] = experiment: as §3, with “5” for “10”; type: functional
Rattus norvegicus [19] = experiment: Activity at AChE in Charles Foster rat hypothalamus assessed as substrate hydrolyzed per mg of protein at 10 mg/kg, po for 8 days by Ellman's method (reference value: 40.50 +/- 0.76 mol/min); type: functional
Rattus norvegicus [20] = experiment: Toxicity in albino rat assessed as change in normal behavioral response upto 100 mg/kg after 30 mins to 48 hrs; type: organism-based; parameters: dose 100 mg/kg; conditions: in vivo
Procedure, shortened: (§4)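 Acute toxicity followed OECD guidelines. Nulliparous, non-pregnant female albino rats (120–150 g) were fasted overnight with water ad libitum. Graded oral doses up to 100 mg/kg were given in 0.3% carboxymethyl cellulose. Rats were observed continuously for 30 min, at 2 h and up to 48 h for behavioural or autonomic changes, tremors, convulsions, salivation, diarrhoea, sleep, lacrimation, cardiovascular signs, feeding and mortality.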

Rattus norvegicus [21] = experiment: Toxicity in albino rat assessed as mortality upto 100 mg/kg after 30 mins to 48 hrs; type: organism-based; parameters: dose 100 mg/kg; conditions: in vivo; procedure, shortened: as §4
Acetylcholinesterase [22] = target: T2, Acetylcholinesterase; experiment: Non competitive inhibition of electric eel AChE using acetylthiocholine iodide as substrate by Lineweaver-Burk plot analysis

SMILES	Activity (Rattus norvegicus [1])	Ki (Cholinesterase [2]) [nM]	Time (Rattus norvegicus [3]) [s]	Activity (Rattus norvegicus [4]) [mol/min]	Activity (Rattus norvegicus [5]) [mol/min]	IC50 (Cholinesterase [6]) [nM]	Time (Rattus norvegicus [7]) [s]	Ratio IC50 [8]	Time (Rattus norvegicus [9]) [s]	Time (Rattus norvegicus [10]) [s]	Time (Rattus norvegicus [11]) [s]	Activity (Rattus norvegicus [12]) [mol/min]	Time (Rattus norvegicus [13]) [s]	IC50 (Acetylcholinesterase [14]; read-out: IC50) [nM]	Activity (Rattus norvegicus [15]) [mol/min]	Time (Rattus norvegicus [16]) [s]	Activity (Rattus norvegicus [17]) [mol/min]	Time (Rattus norvegicus [18]) [s]	Activity (Rattus norvegicus [19]) [mol/min]	Activity (Rattus norvegicus [20])	further results
O=C(NN=C(c1ccccc1)c1ccccc1)Nc1ccncc1	Dose-dependent effect	16800	56.13	32.67	32	18500	54.17	355	43.73	37.97	61.83	33.67	40.42	52	30	46.81	31	64.57	29.17	Non-toxic	Activity (Rattus norvegicus [21]): Non-toxic; Ki (Acetylcholinesterase [22]): 82 nM
C/C(=N\NC(=O)Nc1ccncc1)c1ccc(O)cc1	Dose-dependent effect	628	60.5	35.5	34.17	358	56.83	2.46	48.17	39.5	64.17	36.33	43.17	145	33.83	48.07	34.13	65.33	31.5	Non-toxic	IC50 (Acetylcholinesterase [14]; read-out: pIC50 (converted)): 148 nM; Activity (Rattus norvegicus [21]): Non-toxic; Ki (Acetylcholinesterase [22]): 246 nM
